# HSF1 inhib – HSF1 inhibition | activity change, negative = inhibition, % at 7.5 µM (by protocol) | actives 0.77% (n = 300,000) | NIH3T3-HGL HSE-luciferase, MG132-induced, luminescence 8 h; stronger effect = lower value | AID 2098;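 active means more than half of replicate wells show activity change below -50%, luminescence cut by over half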;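 further: luciferase reports HSF-1 transcriptional activity via heat shock element; 0% = median of DMSO wells and -100% = zero luminescence signal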
# GPR7 antag – antagonists of human GPR7 (neuropeptides B/W receptor 1). AID 1861. GPR7-expressing cells, fluorescence antagonist assay. actives 1.1% (n = 290,000). P48145. inhibition, % at 4.4 µM; in the data active means inhibition above about 16%, passing the limit was not always enough;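 further: cells stimulated with the agonist NPW; 0% = agonist with vehicle and 100% = vehicle without agonist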
# Target sequence (P48145 whole entry, looked up): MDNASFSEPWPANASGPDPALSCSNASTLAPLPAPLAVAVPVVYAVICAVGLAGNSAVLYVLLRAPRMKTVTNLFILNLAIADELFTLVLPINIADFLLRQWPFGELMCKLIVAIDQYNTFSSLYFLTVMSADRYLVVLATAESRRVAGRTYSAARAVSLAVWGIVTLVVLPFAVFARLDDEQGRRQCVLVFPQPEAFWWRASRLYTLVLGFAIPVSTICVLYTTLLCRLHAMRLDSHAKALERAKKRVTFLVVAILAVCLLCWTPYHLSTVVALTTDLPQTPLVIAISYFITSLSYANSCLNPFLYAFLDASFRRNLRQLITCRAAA
# HSF-1 act – increases HSF-1 driven luciferase reporter signal; AID 504408; NIH3T3-HGL HSF-1 luciferase reporter, MG132, 8 h; 100% = twice DMSO control signal; activation, % at 9 µM; actives 1.7% (n = 300,000);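 active means mean replicate activation of at least 50% with a set share of replicates each reaching 50%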;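 further: 0% = median of the neutral control wells and 100% = twice that signal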
# 697 NFkB inh – lowers PMA/ionomycin-induced NF-kB signal in 697 B cells. 697 B-cell NF-kB luciferase reporter, 16 h. inhibition, % at 4 µM. actives 0.33% (n = 330,000); in the data active means inhibition above about 35%
# Jurkat NFkB inh – inhibitors of the PMA/ionomycin-induced NF-kB reporter in Jurkat cells | PMA/ionomycin-induced NF-kB luciferase reporter, luminescence | inhibition, % at 4 µM | actives 0.53% (n = 330,000); in the data active means inhibition above about 50%
# T cruzi inh – T. cruzi replication inhibition; T. cruzi beta-gal in NIH3T3, luminescence, 90 h; inhibition, % (concentration not given with the values); actives 1.4% (n = 300,000); AID 1885;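 active means mean inhibition across valid replicates above about 55%, limit read from the data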;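 further: signal also drops with host cell toxicity which is not excluded here; 0% = plate median of DMSO wells and 100% = zero luminescence signal; higher percent means less beta-gal luminescence so fewer parasites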
#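 System: NIH/3T3 fibroblasts plus reporter T. cruzi. Medium: DMEM plus 2% FBS. Probe or stimulus: 5000 reporter trypomastigotes per well. Compound: single 50 nL compound addition per well in DMSO. Incubation: co-culture of at least 90 h after 3 h attachment. Detection: GalScreen β-gal luminescence, detergent lysis, 60 min. Evaluation: parasite load inhibition, %.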
# GPR7 antag conf – confirmation of human GPR7 antagonists; GPR7-expressing cells, calcium fluorescence antagonist mode; inhibition, % at 4.4 µM; shares compounds with GPR7 antag; actives 52% (n = 2,400); in the data active means inhibition above about 24%;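 further: stimulated with the GPR7 agonist NPW; 0% = agonist plus vehicle and 100% = vehicle alone without agonist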
# MCHR1 antagonist – MCHR1 (human) antagonism in GPR7 counter-screen. shares compounds with GPR7 antag. inhibition, % at 4.4 µM. MCHR1-expressing cells, fluorescence antagonist assay. actives 62% (n = 2,400); in the data active means inhibition above about 22%;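 further: 0% = vehicle with agonist and 100% = vehicle without agonist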
# * = called active by the depositor; ? = inconclusive; . = not tested or not shown. The list is not random: actives were taken first. Their share in the collection is about 4.8%.
SMILES,HSF1 inhib,GPR7 antag,HSF-1 act,697 NFkB inh,Jurkat NFkB inh,T cruzi inh,GPR7 antag conf,MCHR1 antagonist
O=C(/C(=C\c1ccccc1)c1nc2ccccc2[nH]1)c1ccc(Cl)cc1,28,-11,45,-123,-80,37,.,.
COc1ccc(NC(=O)c2cc3c(CO)cnc(C)c3oc2=Nc2cc(OC)cc(OC)c2)cc1,-27,37*,-14,0,-7,-2,-21,-3
COc1ccc(C)cc1N=Nc1ccc(O)c2ncccc12,-19,-13,-30,.,.,?,.,.
CCC1CCCCN1C(=O)c1sc2nc(C)nc(N(CC)CC)c2c1C (stereo not drawn),-22,25*,-38,-7,4,13,21,19
CCCc1ccc(C(C)NC(=S)NC2CCCCC2)cc1 (stereo not drawn),5,16,43,-9,27,28,.,.
CNCC(O)Cn1c(C(F)(F)F)nc2ccccc21 (stereo not drawn),-5,31*,-1,1,-2,-1,-6,19
CCCSc1ccc2nc(NC(=O)OC)[nH]c2c1,-1,29*,1,-170,13,20,40*,28*
NC(=O)CN1CCOCCOCCN(CC(N)=O)CCOCCOCC1,-1,61*,-1,19,3,-4,-17,-8
Cc1cc(C)c(NC(=O)COC(=O)Cc2cccs2)c(C)c1,-8,.,-1,-10,1,2,.,.
COc1ccc(OC)c(N(C(=O)c2ccco2)C(C(=O)NC2CCCC2)c2cc(OC)c(OC)c(OC)c2)c1 (stereo not drawn),7,32*,32,0,11,11,23,8
CCC(C)(C)n1nnnc1C(c1cc(OC)ccc1OC)N1CCN(Cc2ccccc2)CC1 (stereo not drawn),-3,27*,-7,-14,8,17,31*,43*
Oc1ccc(N=Nc2ccc3c(c2)OCCO3)c(O)c1,6,-12,10,-128,-30,-12,.,.
Cn1c(=O)oc2cc(S(=O)(=O)N3CCN(c4ccccn4)CC3)ccc21,2,26*,-11,2,10,-14,-3,-4
Cc1[nH]n(-c2ccccc2)c(=O)c1C(C[N+](=O)[O-])c1ccc(Br)cc1 (stereo not drawn),181,-10,210*,3,0,-6,.,.
COc1ccc(OCCN(C)C(=O)c2cccc(S(=O)(=O)N(C)c3ccccc3)c2)cc1,.,.,.,-25,-2,.,.,.
COc1ccc(-n2c(=S)[nH]c3cc(C(=O)NCc4ccccc4OC)ccc3c2=O)c(OC)c1,-7,26*,1,-8,-21,6,38*,39*
O=C(CN1CC(c2ccccc2)CC1=O)OCc1cccc(Br)c1 (stereo not drawn),9,5,28,-4,-8,-16,.,.
Cc1ccc(O)c(C(=O)c2cnn(-c3ccccc3)c2)c1,1,-14,4,-44,-37,-8,.,.
Cc1cc(NC2CCCCC2)nc(NCc2ccccc2)n1,-4,24*,-16,-22,46,58*,51*,81*
CC(Oc1ccccc1F)C(=O)NNC(=O)CC(C)c1ccccc1 (stereo not drawn),-23,.,-40,-15,1,1,.,.
CCN(CC)CCN1C(=O)/C(=C\c2ccc(Cl)c([N+](=O)[O-])c2)SC1=Nc1ccc(OC)cc1,61,46*,43,-70,-72,57*,75*,60*
Brc1c(CSc2nnc(-c3ccco3)o2)nc2ccccn12,17,24*,49,0,1,6,10,-4
CCc1ccc(N2C(=O)C3NN=C(C(=O)OCc4ccccc4)C3C2=O)cc1 (stereo not drawn),1,-4,-3,-6,8,-6,.,.
COc1ccccc1C(=O)Nc1ccc2c(c1)OCCO2,10,-9,39,-124,-100,0,.,.
CCC(C)NCCOCCOc1ccc(Cl)cc1Br (stereo not drawn),4,47*,-10,-5,-4,72*,10,16

# Compound activity from PubChem.
